According to ChEMBL document CHEMBL4673344, “Novel substituted N-benzyl(oxotriazinoindole) inhibitors of aldose reductase exploiting ALR2 unoccupied interactive pocket” (Bioorg Med Chem, 2021):

Key:
Rattus norvegicus [1] = species on record: Rattus norvegicus; test: Selectivity index, ratio of IC50 for Wistar rat kidney ALR1 to IC50 for Wistar rat lens ALR2
Method in brief: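 Selectivity factor S_F = IC50(ALR1)/IC50(ALR2). ALR1 came from rat kidneys and ALR2 from rat eye lenses with D,L-glyceraldehyde as substrate. Both were assayed spectrophotometrically by NADPH consumption at 340 nm.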

[2] = Inhibition of Wistar rat kidney ALR1 assessed as reduction in NADPH consumption using sodium D-glucuronate as substrate incubated for 1 min and measured up to 4 mins by spectrophotometric analysis; type: tissue-based
Method in brief: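 Aldehyde reductase (ALR1) was isolated from rat kidneys. Activity was monitored spectrophotometrically by NADPH consumption at 340 nm, expressed as decrease in O.D./s/mg protein. The IC50 was determined from inhibition of this activity.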

ALR1 = test: Inhibition of Wistar rat kidney ALR1 assessed as reduction in NADPH consumption using sodium D-glucuronate as substrate at 100 uM incubated for 1 min and measured up to 4 mins by spectrophotometric analysis relative to control; type: tissue-based; conditions: rat kidney ALR1 (aldehyde reductase) enzyme, probe sodium D-glucuronate
Method in brief: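 Enzyme: ALR1 isolated from rat kidneys. Activity was followed spectrophotometrically as NADPH consumption at 340 nm and expressed as decrease in O.D./s/mg protein. Inhibition is given as % of enzyme inhibition at 100 μM inhibitor.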

[3] = Inhibition of Wistar rat lens ALR2 assessed as reduction in NADPH consumption using D,L-glyceraldehyde as substrate incubated for 1 min and measured up to 4 mins by spectrophotometric analysis; type: tissue-based
Method in brief: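 ALR2 was isolated from rat eye lenses and assayed for reduction of D,L-glyceraldehyde. NADPH consumption was read spectrophotometrically at 340 nm, with activity expressed as decrease in O.D./s/mg protein. The IC50 was derived from inhibition of this activity.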

Rattus norvegicus [4] = species on record: Rattus norvegicus; test: Potency index, ratio of IC50 of OTI-6 to IC50 of compound for inhibition of Wistar rat lens ALR2 assessed as reduction in NADPH consumption using D,L-glyceraldehyde as substrate incubated for 1 min and measured up to 4 mins by spectrophotometric analysis; type: tissue-based

| Ratio IC50 (Rattus norvegicus [1]) | IC50 [2] | inhibition at 4 min, 100 µM (ALR1) | IC50 [3] | pIC50 [3] | Structure (SMILES) | Ratio IC50 (Rattus norvegicus [4]) |
| --- | --- | --- | --- | --- | --- | --- |
| 424 | 59000 nM | 62% | 139 nM | 6.86 | O=C(O)Cn1c2ccccc2c2nn(Cc3ccccc3C(=O)O)c(=O)nc21 |  |
| > 230 | > 100000 nM | 38% | 434 nM | 6.36 | O=C(O)Cn1c2ccccc2c2nn(Cc3ccccc3)c(=O)nc21 |  |
| > 424 | > 100000 nM | 50% | 236 nM | 6.63 | NC(=O)c1ccccc1Cn1nc2c3ccccc3n(CC(=O)O)c2nc1=O | 2 |
| > 410 | > 100000 nM | 33% | 241 nM | 6.61 | O=C(O)Cn1c2ccccc2c2nn(Cc3ccccc3CO)c(=O)nc21 | 2 |
| > 1330 | > 100000 nM | 51% | 76 nM | 7.12 | N#Cc1ccccc1Cn1nc2c3ccccc3n(CC(=O)O)c2nc1=O |  |
